In the array DNA melting data of Ke et al. (doi:10.1101/2024.01.08.574731):

Key:
[1] = melting temperature; fluorescence melt of hairpins on a sequencing array, two-state fit, raised by 9.35 °C to match UV melts; settings: sodium 0.088 M
Method in brief: (§1)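 Bootstrapped two-state fits yielded melting temperature and folding enthalpy for library hairpins. Cy3 fluorescence, with annealed Cy3 and quencher oligos, was imaged on a sequenced MiSeq flow cell in 50 mM Na-HEPES pH 8.0, 25 mM NaCl in 2.5 °C steps up to 60 °C, and normalised to pre-quench Cy3 and to control constructs. Four replicates were combined by inverse variance, and fitted temperatures were raised by 9.35 °C to match UV melts.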

[2] = folding enthalpy; higher = less favourable; fluorescence melt of hairpins on a sequencing array, two-state fit; settings: sodium 0.088 M
Method in brief: as §1

| Sequence | Tm [1] [°C] | folding enthalpy [2] [kcal/mol] |
| --- | --- | --- |
| GTGGGGGGAAACTCCCGC (.(((.(....).))).) | 48.8 | -21.4 |
| CGTCGCGGAAACGCTACG (((.(((....))).))) | 49.3 | -28.9 |
| GTGACCGAAAGGTCGCAC ((((((....)))..))) | 58.6 | -11.1 |
| GCCCATGCGAAAGCAGGC (((..(((....)))))) | 50.8 | -13.8 |
| CGAAAGAAATTTCG (((((....))))) | 38.5 | -13.6 |
| GTTGACGAAAGTCCAAAC ((((((....)))..))) | 24.3 | -9.18 |
| GCGGACGAAAGTCTACGC ((((((....)))..))) | 52.2 | -28.8 |
| GATCGTGCTACGATC ((((((...)))))) | 57.3 | -41 |
| GCTGACGAAAGTCGAGC ((((((....))).))) | 54.6 | -37.7 |
| GGATTTCGAAAGAACTCC (((.(((....))).))) | 38 | -29.4 |
| GGTGCCGAAAGGCAAACC ((((((....)))..))) | 50.9 | -14.6 |
| GGACTTGGAAACAAATCC (((.(((....))).))) | 35.3 | -12.4 |
| GAGCGGCCGAAAGGCCTC (((..(((....)))))) | 28 | -6.54 |
| GATCCCCCACGGGATC ((((((....)))))) | 58.1 | -35.6 |
| GATCGACACCTCGATC ((((((....)))))) | 52.5 | -44.7 |
| GAGTCCGAAAGGAGACTC ((((((....)))..))) | 44.9 | -21.9 |
| GATCTACGGTAGATC ((((((...)))))) | 41.4 | -37.3 |
| GTTCGCACGAAAGTGAAC (((..(((....)))))) | 39 | -16.3 |
| CGTCACGGAAACGTTACG (((.(((....))).))) | 45.3 | -31.2 |
| GTACTCGAAAGAGTATAC ((((((....)))..))) | 39.3 | -13.3 |
| GGCGTACGAAAGTAGGCC (((.(((....))).))) | 64.1 | -36.6 |
| GATCTGCGGTCAGATC ((((((....)))))) | 49.7 | -32.9 |
| GAGACAGGAAACCGTCTC (((((.(....).))))) | 46.3 | -29.2 |

| Sequence | Tm [1] [°C] | folding enthalpy [2] [kcal/mol] |
| --- | --- | --- |
| GTACTCGAAAGAGCATAC ((((((....)))..))) | 23.5 | -10.9 |
| GATTGCGAAAGCAAGATC ((((((....)))..))) | 50.2 | -14.8 |
| GCTTGTCGAAAGACAGC (((.(((....)))))) | 52.9 | -19.9 |
| GATCGTAAGACGATC ((((((...)))))) | 54.2 | -42.3 |
| GTCGCCGGAAACGGTGAC (((.(((....))).))) | 63.7 | -41.5 |
| GCTAGCGAAAGCTTAAGC ((((((....)))..))) | 43.2 | -16.9 |
| GATGTGCCGAAAGGCATC (((..(((....)))))) | 36.1 | -8.04 |
| GATGGCGGAAACGCTGTC ((..(((....)))..)) | 44 | -17.1 |
| GTAAGCGAAAGCTCTAC ((((((....))).))) | 32.2 | -11.9 |
| GCCATTCGAAAGAAGGC (((.(((....)))))) | 48.1 | -25.6 |
| GTTCAAGGAAACCTGAAC (((((.(....).))))) | 35.6 | -30.1 |
| GGGTACGAAAGTAGACCC ((((((....)))..))) | 46.2 | -19.2 |
| GCGCCCCGAAAGGGTCGC (((.(((....))).))) | 68 | -45.8 |
| GCCCACGAAAGTGGAGGC ((((((....)))..))) | 52.5 | -15.5 |
| GGAGCAGGAAACCACTCC ((((..(....)..)))) | 27.1 | -11.5 |
| GAGCCACGAAAGTGTCTC (((.(((....))).))) | 50 | -29 |
| GTGGTCCGAAAGGATCAC (((.(((....))).))) | 60.4 | -41.1 |
| GAACCTGGAAACAGGTTC (((((((....))))))) | 65.5 | -36.9 |
| GCAAAGCGAAAGCTCGGC ((..(((....)))..)) | 36.5 | -16.6 |
| TAGCAGAAATGCTA (((((....))))) | 38.1 | -14 |
| GGGGGCGAAAGCCCTCCC ((((((....)))..))) | 51.9 | -9.75 |
| GGGATCGAAAGATCTCCC ((((((....)))..))) | 47.2 | -14.1 |
| GATCCTGTGGAGGATC ((((((....)))))) | 51.8 | -31.8 |

| Sequence | Tm [1] [°C] | folding enthalpy [2] [kcal/mol] |
| --- | --- | --- |
| GATCAGAAGCTGATC ((((((...)))))) | 48 | -33 |
| CGACCCGGAAACGGCTCG (((.(((....))).))) | 40.1 | -23.7 |
| GATCATACAAATGATC ((((((....)))))) | 44.6 | -33.6 |
| GCAATGCCGAAAGGCTGC (((..(((....)))))) | 49.1 | -15.6 |
| GCGATGGGAAACCATTGC ((.((((....)))).)) | 52.5 | -49.3 |
| GACACCGAAAGGTCGGTC ((((((....)))..))) | 35 | -16.7 |
| GATCTTTTTAAAGATC ((((((....)))))) | 49.6 | -41.4 |
| GATCCAATCGTGGATC ((((((....)))))) | 49 | -38.5 |
| GGTATCGAAAGATAACC ((((((....))).))) | 40.8 | -21.5 |
| GCCGGCGAAAGCCGTGGC ((((((....)))..))) | 58.4 | -13.1 |
| GCTCAGGGAAACTTGAGC (((((.(....).))))) | 48.7 | -33.3 |
| GCTACGGGAAACCGTAAC (.(((((....))))).) | 36.1 | -13.7 |
| GCGTGGCGAAAGCAAAGC ((.(.((....)).).)) | 52.1 | -17.4 |
| GATCTGTGACAGATC ((((((...)))))) | 48.8 | -31.5 |
| GATCTACATTTAGATC ((((((....)))))) | 39 | -35.3 |
| GAAGTGCGAAAGCATTC (((.(((....)))))) | 36.2 | -13.5 |
| GCTGACGAAAGTCTAGC ((((((....))).))) | 51.9 | -22.1 |
| GTGCACGAAAGTGTGCAC ((((((....)))..))) | 62.6 | -34 |
| GATACCGAAAGGTAAATC ((((((....)))..))) | 28.7 | -13.5 |
| GTTTGCCGAAAGGCAAC (((.(((....)))))) | 50.4 | -10.7 |
| GCACGAGGAAACCCGTGC (((((.(....).))))) | 58.2 | -45.2 |
| GGTTTAGAAATAAACC ((((((....)))))) | 45.3 | -29.2 |
| GATCACCACCGTGATC ((((((....)))))) | 55.5 | -37.3 |

| Sequence | Tm [1] [°C] | folding enthalpy [2] [kcal/mol] |
| --- | --- | --- |
| GTGTACGGAAACGTACGC (.(((((....))))).) | 55.1 | -20.6 |
| CGCCCGGAAACGGAGCG ((((((....))).))) | 58.3 | -31.8 |
| GATCCTAACTAGGATC ((((((....)))))) | 53.3 | -36.2 |
| GTCCCCGAAAGGGGGGAC ((((((....)))..))) | 60.5 | -11.7 |
| CGTGCGGAAACGCTGACG ((((((....)))..))) | 42.5 | -21.2 |
| GTGTTACGAAAGTAGCAC (((.(((....))).))) | 53.9 | -35.7 |
| GTGCGCCGAAAGGCTCAC (((.(((....))).))) | 56.9 | -29.1 |
| GGACGCGAAAGCGCCTCC ((((((....)))..))) | 60.2 | -11.6 |
| GCCGGCGAAAGCCCAGGC ((((((....)))..))) | 57.5 | -19.4 |
| GAAAAACGAAAGTTCTTC (((.(((....))).))) | 28.2 | -13.4 |
| GATCGCTAGAGCGATC ((((((....)))))) | 67.6 | -34.2 |
| GATCAACCTGTTGATC ((((((....)))))) | 55.2 | -41 |
| GATCGGGGCGCCGATC ((((((....)))))) | 58.4 | -39 |
| GATCGAGAGTCGATC ((((((...)))))) | 49.4 | -29.7 |
| GATCTTTGTAAGATC ((((((...)))))) | 45.5 | -28.8 |
| GTGAGCGGAAACGTTCAC ((((.((....)).)))) | 52.8 | -41.2 |
| GACTGAGGAAACCCAGTC (((((.(....).))))) | 44.8 | -33.7 |
| GCTCAGGGAAACCCAAGC (((..((....))..))) | 33.3 | -12.9 |
| GATCGCACCGGCGATC ((((((....)))))) | 68.3 | -33.7 |
| GTTCACCCGAAAGGGAAC (((..(((....)))))) | 37.2 | -14.3 |
| GATCGCCTCGCGATC ((((((...)))))) | 68.7 | -30.2 |
| GATCCCCTCCGGGATC ((((((....)))))) | 58.4 | -36 |
| GATCCTCCAGAGGATC ((((((....)))))) | 55.5 | -35.5 |
